# Legend:
# Assay type in all cases: functional
# COLO 205 = experiment: Growth inhibition of human COLO205 cells assessed as growth percentage at 10 uM incubated for 48 hrs by sulforhodamine B assay relative to control; conditions: COLO 205, 48 h, read-out: Activity
# In short: (§1)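 NCI-60 one-dose screen: cells in RPMI 1640 with 5% FBS and 2 mM L-glutamine, plated at 5,000–40,000 cells/well and preincubated 24 h at 37 °C, 5% CO2. Compound is added from a DMSO stock to a final 10 µM and incubated 48 h. Cells are TCA-fixed and stained with sulforhodamine B, read at 515 nm. Output is % growth versus untreated control, with a time-zero plate.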
# PC-3 = experiment: Growth inhibition of human PC3 cells assessed as growth percentage at 10 uM incubated for 48 hrs by sulforhodamine B assay relative to control; conditions: PC-3, 48 h, read-out: Activity
# In short: (§2)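 NCI-60 single-dose screen. Cells were grown in RPMI 1640 with 5% FBS and 2 mM L-glutamine and plated at 5,000–40,000 cells/well. After an overnight preincubation at 37 °C in 5% CO2, compound was added at a final 10 µM from a DMSO stock, with DMSO/PBS controls. After 48 h, cells were TCA-fixed and stained with 0.4% SRB, and absorbance was read at 515 nm. Growth is given as a percentage of untreated control.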
# Malme-3M = experiment: Growth inhibition of human MALME-3M cells assessed as growth percentage at 10 uM incubated for 48 hrs by sulforhodamine B assay relative to control; conditions: read-out: Activity
# In short: (§3)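 NCI-60 one-dose screen. Cells in RPMI 1640 with 5% FBS and 2 mM L-glutamine, seeded at 5,000–40,000 cells/well according to doubling time, and preincubated overnight at 37 °C, 5% CO2. A time-zero plate was TCA-fixed at drug addition. Compound from DMSO stock, final 10 µM, 48 h; DMSO vehicle controls. Fixation with TCA, 10% final (16% for suspension cells). SRB stain, Tris solubilization, A515. Result given as % growth versus untreated cells.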
# SK-MEL-28 = experiment: Growth inhibition of human SK-MEL-28 cells assessed as growth percentage at 10 uM incubated for 48 hrs by sulforhodamine B assay relative to control; conditions: SK-MEL-28, 48 h, read-out: Activity; in short: as §2
# IGROV-1 = experiment: Growth inhibition of human IGROV1 cells assessed as growth percentage at 10 uM incubated for 48 hrs by sulforhodamine B assay relative to control; conditions: IGROV-1, 48 h, read-out: Activity; in short: as §3
# SF-268 = experiment: Growth inhibition of human SF268 cells assessed as growth percentage at 10 uM incubated for 48 hrs by sulforhodamine B assay relative to control; conditions: SF-268, 48 h, read-out: Activity; in short: as §2
# 786-0 = experiment: Growth inhibition of human 786-0 cells assessed as growth percentage at 10 uM incubated for 48 hrs by sulforhodamine B assay relative to control; conditions: 786-0, 48 h, read-out: Activity; in short: as §1
# MOLT-4 = experiment: Growth inhibition of human MOLT4 cells assessed as growth percentage at 10 uM incubated for 48 hrs by sulforhodamine B assay relative to control; conditions: MOLT-4, 48 h, read-out: Activity; in short: as §3
# HOP-92 = experiment: Growth inhibition of human HOP92 cells assessed as growth percentage at 10 uM incubated for 48 hrs by sulforhodamine B assay relative to control; conditions: HOP-92, 48 h, read-out: Activity; in short: as §3
# NCI-H23 = experiment: Growth inhibition of human NCI-H23 cells assessed as growth percentage at 10 uM incubated for 48 hrs by sulforhodamine B assay relative to control; conditions: NCI-H23, 48 h, read-out: Activity; in short: as §3
# NCI/ADR-RES = experiment: Growth inhibition of human NCI/ADR-RES cells assessed as growth percentage at 10 uM incubated for 48 hrs by sulforhodamine B assay relative to control; conditions: read-out: Activity; in short: as §3
# NCI-H460 = experiment: Growth inhibition of human NCI-H460 cells assessed as growth percentage at 10 uM incubated for 48 hrs by sulforhodamine B assay relative to control; conditions: NCI-H460, 48 h, read-out: Activity; in short: as §3
# RXF 393 = experiment: Growth inhibition of human RXF393 cells assessed as growth percentage at 10 uM incubated for 48 hrs by sulforhodamine B assay relative to control; conditions: RXF 393, 48 h, read-out: Activity; in short: as §2
# SW-620 = experiment: Growth inhibition of human SW620 cells assessed as growth percentage at 10 uM incubated for 48 hrs by sulforhodamine B assay relative to control; conditions: SW-620, 48 h, read-out: Activity; in short: as §2
# TK-10 = experiment: Growth inhibition of human TK10 cells assessed as growth percentage at 10 uM incubated for 48 hrs by sulforhodamine B assay relative to control; conditions: TK-10, 48 h, read-out: Activity; in short: as §2
# ACHN = experiment: Growth inhibition of human ACHN cells assessed as growth percentage at 10 uM incubated for 48 hrs by sulforhodamine B assay relative to control; conditions: read-out: Activity; in short: as §1
# NCI-H322M = experiment: Growth inhibition of human NCI-H322M cells assessed as growth percentage at 10 uM incubated for 48 hrs by sulforhodamine B assay relative to control; conditions: read-out: Activity; in short: as §3
# SN12C = experiment: Growth inhibition of human SN12C cells assessed as growth percentage at 10 uM incubated for 48 hrs by sulforhodamine B assay relative to control; conditions: read-out: Activity; in short: as §2
# HT-29 = experiment: Growth inhibition of human HT-29 cells assessed as growth percentage at 10 uM incubated for 48 hrs by sulforhodamine B assay relative to control; conditions: HT-29, 48 h, read-out: Activity; in short: as §3
# T47D = experiment: Growth inhibition of human T47D cells assessed as growth percentage at 10 uM incubated for 48 hrs by sulforhodamine B assay relative to control; conditions: read-out: Activity; in short: as §2
# OVCAR-8 = experiment: Growth inhibition of human OVCAR8 cells assessed as growth percentage at 10 uM incubated for 48 hrs by sulforhodamine B assay relative to control; conditions: OVCAR-8, 48 h, read-out: Activity; in short: as §2
# MDA-MB-435 = experiment: Growth inhibition of human MDA-MB-435 cells assessed as growth percentage at 10 uM incubated for 48 hrs by sulforhodamine B assay relative to control; conditions: MDA-MB-435, 48 h, read-out: Activity; in short: as §3
# MDA-MB-468 = experiment: Growth inhibition of human MDA-MB-468 cells assessed as growth percentage at 10 uM incubated for 48 hrs by sulforhodamine B assay relative to control; conditions: MDA-MB-468, 48 h, read-out: Activity; in short: as §3
# HCC 2998 = experiment: Growth inhibition of human HCC2998 cells assessed as growth percentage at 10 uM incubated for 48 hrs by sulforhodamine B assay relative to control; conditions: HCC 2998, 48 h, read-out: Activity; in short: as §1
# UO-31 = experiment: Growth inhibition of human UO31 cells assessed as growth percentage at 10 uM incubated for 48 hrs by sulforhodamine B assay relative to control; conditions: UO-31, 48 h, read-out: Activity; in short: as §2
# SK-OV-3 = experiment: Growth inhibition of human SKOV3 cells assessed as growth percentage at 10 uM incubated for 48 hrs by sulforhodamine B assay relative to control; conditions: SK-OV-3, 48 h, read-out: Activity; in short: as §2
Structure (SMILES),growth at 10 µM (COLO 205),growth at 10 µM (PC-3),growth at 10 µM (Malme-3M),growth at 10 µM (SK-MEL-28),growth at 10 µM (IGROV-1),growth at 10 µM (SF-268),growth at 10 µM (786-0),growth at 10 µM (MOLT-4),growth at 10 µM (HOP-92),growth at 10 µM (NCI-H23),growth at 10 µM (NCI/ADR-RES),growth at 10 µM (NCI-H460),growth at 10 µM (RXF 393),growth at 10 µM (SW-620),growth at 10 µM (TK-10),growth at 10 µM (ACHN),growth at 10 µM (NCI-H322M),growth at 10 µM (SN12C),growth at 10 µM (HT-29),growth at 10 µM (T47D),also measured
O=C1C2=C(NC(=S)NC2c2ccc3c(c2)OCO3)c2ccccc21 (racemic),113%,96.3%,106%,123%,104%,91.8%,108%,104%,95%,98.5%,103%,111%,107%,95.2%,102%,106%,106%,95.8%,108%,99%,growth at 10 µM (OVCAR-8): 102%; growth at 10 µM (MDA-MB-435): 107%; growth at 10 µM (MDA-MB-468): 108%; growth at 10 µM (HCC 2998): 106%; growth at 10 µM (UO-31): 77%; growth at 10 µM (SK-OV-3): 103%
CC(=O)N1C(=S)NC(C)=C(C(=O)OCC(C)C)C1c1ccc2c(c1)OCO2 (racemic),101%,81.2%,108%,105%,112%,100%,95.1%,95.1%,80.6%,97.1%,97%,105%,106%,97.3%,95.4%,105%,102%,94.8%,104%,66.7%,growth at 10 µM (OVCAR-8): 95.9%; growth at 10 µM (MDA-MB-435): 95.5%; growth at 10 µM (MDA-MB-468): 94.9%; growth at 10 µM (HCC 2998): 110%; growth at 10 µM (UO-31): 91.8%; growth at 10 µM (SK-OV-3): 100%
O=C1NC2=C(C(=O)c3ccccc32)C(c2ccc3c(c2)OCO3)N1 (racemic),115%,101%,106%,114%,104%,97.4%,106%,104%,99%,104%,109%,113%,98.8%,104%,96.1%,104%,111%,100%,107%,95%,growth at 10 µM (OVCAR-8): 102%; growth at 10 µM (MDA-MB-435): 105%; growth at 10 µM (MDA-MB-468): 114%; growth at 10 µM (HCC 2998): 107%; growth at 10 µM (UO-31): 85.4%; growth at 10 µM (SK-OV-3): 104%
CC(=O)N1C(=S)NC(C)=C(C(=O)OCc2ccccc2)C1c1ccc2c(c1)OCO2 (racemic),91.8%,81.3%,91.6%,102%,98%,73.8%,96.8%,58.7%,73.3%,94%,95.3%,77.9%,101%,65.3%,100%,95.5%,101%,54.5%,52.2%,58.1%,growth at 10 µM (OVCAR-8): 80.3%; growth at 10 µM (MDA-MB-435): 60.1%; growth at 10 µM (MDA-MB-468): 78.9%; growth at 10 µM (HCC 2998): 110%; growth at 10 µM (UO-31): 85.4%; growth at 10 µM (SK-OV-3): 79.2%
CC1(C)CC(=O)C2=C(C1)NC(=O)NC2c1ccc2c(c1)OCO2 (racemic),125%,99.4%,100%,111%,97.9%,98.8%,105%,95.9%,112%,104%,104%,117%,118%,109%,106%,109%,105%,105%,114%,106%,growth at 10 µM (OVCAR-8): 104%; growth at 10 µM (MDA-MB-435): 106%; growth at 10 µM (MDA-MB-468): 118%; growth at 10 µM (HCC 2998): 109%; growth at 10 µM (UO-31): 84.6%; growth at 10 µM (SK-OV-3): 112%
CC(=O)C1=C(C)Nc2nc3ccccc3n2C1c1ccc2c(c1)OCO2 (racemic),114%,92.8%,105%,107%,106%,105%,100%,102%,91%,106%,102%,112%,108%,104%,104%,110%,98.1%,101%,105%,86.3%,growth at 10 µM (OVCAR-8): 98.6%; growth at 10 µM (MDA-MB-435): 93.1%; growth at 10 µM (MDA-MB-468): 109%; growth at 10 µM (HCC 2998): 111%; growth at 10 µM (UO-31): 89.3%; growth at 10 µM (SK-OV-3): 106%
COCCOC(=O)C1=C(C)NC(=S)N(C(C)=O)C1c1ccc2c(c1)OCO2 (racemic),100%,97.8%,88.6%,106%,106%,98.4%,108%,103%,85.4%,99.1%,99.8%,104%,111%,100%,102%,102%,101%,96.7%,106%,86.9%,growth at 10 µM (OVCAR-8): 99.3%; growth at 10 µM (MDA-MB-435): 103%; growth at 10 µM (MDA-MB-468): 105%; growth at 10 µM (HCC 2998): 113%; growth at 10 µM (UO-31): 82%; growth at 10 µM (SK-OV-3): 97%
